For 40 compounds, cytotoxicity results are on record in ChEMBL document CHEMBL4513216, “Probing the Open Global Health Chemical Diversity Library for Multistage-Active Starting Points for Next-Generation Antimalarials” (ACS Infect Dis, 2020).

This data set is described as follows: Toxicity liver stage against HepG2, at 10uM. Type of data set: cell-based. Details: test concentration 10 uM, cell line HepG2-A16-CD81EGFP. Conditions: human, HepG2-A16-CD81EGFP cells; read-out: INHIBITION
In a few lines:
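Uninfected HepG2-A16-CD81EGFP cells, 3 × 10^3 per well, 1536-well, plated on prespotted compound at 10 μM final, parasite-free screening media added to match infected plates; puromycin 10 μM positive, DMSO 0.5% negative; run in parallel with 48 h PbLuc assay at 37 °C, 5% CO2; viability by CellTiter-Glo luminescence, normalized to controls.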
As for `CC(C)c1cc(C(=O)N2C[C@@H]3CC[C@H]2CN(Cc2cscn2)C3)no1`, the cytotoxicity at 10 µM was determined as 1.27%. In the case of `CCCNC(=O)c1cncc(CC2CCCN(C)C2)c1` (stereo not given) it was -16%; in that of `O=C(NC1CCN(CC2CC2)C1)N1CCC(OC2CCCCC2)CC1` (stereo not given), 4.75%; in that of `Cc1noc(C)c1CNC(C)c1ccc(S(=O)(=O)N(C)C)cc1` (stereo not given), 2.47%. In the case of `COc1ccc(-c2noc(Cn3cc(C)cn3)n2)c(OC)c1OC` it was -8.42%. The result for `CN(C)CCN(C)C(=O)Cc1ccc2c(c1)OCCO2` reads -7.94%; that for `CN(Cc1cccnc1)CC1CCCN1c1cccnn1` (stereo not given), 0.192%.

In the case of `CCc1ncc2c(n1)CN(C(C)C(=O)N1CCOCC1)CC2` (stereo not given), the cytotoxicity at 10 µM was -8.52%. The result for `CC(=O)N1CCC2(CC1)CN(C(=O)c1cccc3[nH]ccc13)CCO2` reads -149%. For `CCS(=O)(=O)N1CCN(C(C)c2ncc(-c3ccccc3)o2)CC1` (stereo not given), the cytotoxicity at 10 µM came out at 3.44%. In the case of `CCNC(=O)N1CCc2ccc(NC(=O)C(C)c3ccsc3)cc21` (stereo not given) it was -3.41%; in that of `NS(=O)(=O)c1ccc(F)c(C(=O)NCCSc2ccccn2)c1`, -9.11%. In the case of `O=C(CCc1ccccc1)N1CCCC(c2n[nH]c3nccnc23)C1` (stereo not given) it was 20.9%; in that of `COc1ccccc1C(=O)Nc1c(F)c(C(=O)N2CCCC2)nn1C`, 5.83%.

In the case of `COC[C@H]1CC[C@H]2[C@H](CCN2S(=O)(=O)Cc2ccccc2)O1`, the cytotoxicity at 10 µM was determined as 8.25%.

Regarding `O=C(NCc1ccccc1Cn1cncn1)C1CCCC1`, the cytotoxicity at 10 µM is -2.34%.

Consider `C=C(C)COc1cccc(C(=O)NC(C)c2nnn[nH]2)c1` (stereo not given), for which the cytotoxicity at 10 µM was -8.32%. In the case of `COCCOc1ccc(NC(=O)N2CCOC(C(N)=O)C2)cc1F` (stereo not given) it was -140%; in that of `CCc1c(C(=O)NCC(=O)OCC2CC2)cnn1-c1ccc(C)cc1`, -3.81%. Consider `O=C(NCCc1nccs1)[C@H](c1ccccc1)n1cnnn1`, for which the cytotoxicity at 10 µM was -0.607%. In the case of `OCCc1cc(CC2(NCc3ccc(C(F)(F)F)cc3)COC2)no1` it was -4.41%; in that of `CNC(=O)COc1ccccc1CNCc1c(C)noc1C`, 2.32%; in that of `CN(Cc1cnn(C)c1)C(CO)c1cccc(Br)c1` (stereo not given), -2.86%. On to `CC(=O)N1CCC(Cc2cnc(C(=O)N3CCCC3)cn2)C1` (stereo not given), for which the cytotoxicity at 10 µM was -23.6%. On to `CCOc1ccc(CNCc2ccc(C(=O)NC)cc2)cc1OCC`, for which the cytotoxicity at 10 µM was -7.06%. The result for `CC1COc2ccccc2N1C(=O)c1ccnc(-n2cncn2)c1` (stereo not given) reads 12.5%; that for `Cn1nc2c(cc1=O)CN(c1ncnc3ccsc13)CC2`, 9.3%. Turning to `CCc1cnc(C)nc1NC1CC(=O)N(CC)C1` (stereo not given), the cytotoxicity at 10 µM came out at 1.07%. Turning to `Cc1csc(CCNC(=O)NC(C)Cn2cccn2)n1` (stereo not given), the cytotoxicity at 10 µM is -18%.

In the case of `CN1CCN(S(=O)(=O)c2cncc(F)c2)c2ccccc2C1`, the cytotoxicity at 10 µM was -3.69%. In the case of `CC(=O)N1C[C@@H](F)[C@@H](OCc2nc3ccccc3o2)C1` it was -1.34%; in that of `Clc1ccccc1OC1CN(CC2CCOC2)C1` (stereo not given), -0.745%.

On to `Cc1cc(NCc2csc(-c3ccco3)n2)ccc1C(N)=O`, for which the cytotoxicity at 10 µM came out at 20.3%. In the case of `O=C(c1cccc2ccnn12)N1CCCC1Cn1cccn1` (stereo not given) it was -126%. The result for `CN(Cc1cccc(OC(F)(F)F)c1)C(=O)c1cnsn1` reads 0.963%. In the case of `Cc1nocc1C(=O)N1CCc2c(CN(C)C(C)C)n[nH]c2C1` it was -12.3%; in that of `O=C(CCc1cccs1)Nc1ccnn1C1CCS(=O)(=O)C1` (stereo not given), -19.8%. Turning to `OCCOCCN1CCCC1c1nc2cc(F)ccc2[nH]1` (stereo not given), the cytotoxicity at 10 µM is -17.5%. In the case of `O=C1CC[C@H]2CN(c3ncc(F)cn3)CC[C@H]2N1CCc1ccccc1` it was 9.61%. The result for `CCc1nccn1CCC(=O)N1CC[C@@H](c2ccc(F)cc2)[C@H](O)C1` reads -7.79%.
